Results published in PubChem BioAssay.
Active and inactive are the calls of the source.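 The calls were made as follows, unless noted: active = viability at or below 10% of carrier control in both of two separate runs; inconclusive = viability at or below 10% in only one of the two runs; inactive = the rest.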

Key:
[1] = reducers of endogenous Her2 protein level, primary screen, SKBR3 breast tumor cells, AlphaScreen, ATP viability (AID 461;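 active = Her2 level under about 52% in both replicate screens, with viability over 70% of control, limit read from the data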;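 as to Her2 level: lower value means less Her2 protein in the cells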;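 as to viability: percent of carrier control wells set as 100% viability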); conditions: 18-24 h, measured here: SKBR3 viability, ATP luminescence, at 10 µM
[2] = target: Receptor tyrosine-protein kinase erbB-2 (Homo sapiens) (UniProt P04626); assay: as above; conditions: 18-24 h, at 10 µM, stronger effect = lower value
Chain of Receptor tyrosine-protein kinase erbB-2 (Homo sapiens) (P04626 whole entry, looked up): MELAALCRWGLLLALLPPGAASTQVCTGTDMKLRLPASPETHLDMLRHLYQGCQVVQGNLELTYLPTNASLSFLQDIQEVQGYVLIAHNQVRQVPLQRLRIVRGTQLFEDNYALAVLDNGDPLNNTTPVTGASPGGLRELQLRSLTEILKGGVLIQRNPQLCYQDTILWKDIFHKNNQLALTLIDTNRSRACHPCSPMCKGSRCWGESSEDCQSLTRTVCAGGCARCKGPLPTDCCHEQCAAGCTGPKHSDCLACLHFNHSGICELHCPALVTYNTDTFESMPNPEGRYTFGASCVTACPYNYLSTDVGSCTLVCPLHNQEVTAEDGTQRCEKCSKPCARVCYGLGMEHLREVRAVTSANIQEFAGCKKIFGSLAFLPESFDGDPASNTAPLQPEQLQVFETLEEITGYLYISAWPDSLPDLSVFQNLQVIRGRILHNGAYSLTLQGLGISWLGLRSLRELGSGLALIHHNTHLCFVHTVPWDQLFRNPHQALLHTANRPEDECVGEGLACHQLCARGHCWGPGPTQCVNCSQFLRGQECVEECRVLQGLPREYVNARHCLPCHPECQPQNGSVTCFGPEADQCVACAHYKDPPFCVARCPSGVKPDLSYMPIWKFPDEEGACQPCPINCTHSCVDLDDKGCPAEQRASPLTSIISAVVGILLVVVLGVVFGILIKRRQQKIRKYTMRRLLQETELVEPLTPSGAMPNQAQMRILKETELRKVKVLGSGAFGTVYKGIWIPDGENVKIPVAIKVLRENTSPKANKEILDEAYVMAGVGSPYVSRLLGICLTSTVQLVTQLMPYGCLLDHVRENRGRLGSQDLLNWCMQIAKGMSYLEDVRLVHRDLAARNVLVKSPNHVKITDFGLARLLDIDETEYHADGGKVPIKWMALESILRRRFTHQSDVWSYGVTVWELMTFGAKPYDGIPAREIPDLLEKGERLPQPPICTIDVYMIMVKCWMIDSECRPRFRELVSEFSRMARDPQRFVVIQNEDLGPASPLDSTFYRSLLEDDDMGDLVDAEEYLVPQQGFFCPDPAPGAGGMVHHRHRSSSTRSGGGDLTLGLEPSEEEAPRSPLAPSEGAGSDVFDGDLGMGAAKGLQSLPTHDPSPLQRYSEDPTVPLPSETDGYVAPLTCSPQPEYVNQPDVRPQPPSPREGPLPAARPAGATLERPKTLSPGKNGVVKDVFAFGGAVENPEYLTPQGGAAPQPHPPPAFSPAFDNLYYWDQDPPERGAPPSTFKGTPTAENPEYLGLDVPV

[3] = SK-BR-3 cell growth inhibitors, pilot screen, 24 h, human (AID 572); conditions: SK-BR-3 viability, CellTiter-Glo luminescence, at 10 µM, stronger effect = lower value;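 also: compound exposure lasted between 18 and 24 h rather than exactly 24 h; 100% = carrier-treated control wells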
[4] = HUVEC growth inhibition – cell-based, human, primary screen (AID 575;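 active = viability at or below 30% in both replicate assays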;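 also: 100% = median of untreated cell wells with 0.1% DMSO on each plate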); conditions: HUVEC proliferation, CellTiter-Glo luminescence, 72 h; at 10 µM; stronger effect = lower value
Procedure, shortened: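 system = HUVEC primary cells | amount = 1250 cells/well | buffer or medium = supplemented EBM, 2% fetal bovine serum | dosing = single-point 10 µM, DMSO 0.1% final | times = 72 h compound incubation | detection = CTG luminescence | read-out = % viability relative to median vehicle-well signal on each plate | control set = vehicle and MePR control wells | format = collagen-coated 384-well format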

[5] = growth inhibitors of H69AR lung tumor, primary screen, human, duplicate replicates (AID 580;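 active = viability at or under a set limit in both replicates, limit being median viability minus 3 SD, cut at about 48% in these data, passing the limit was not always enough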;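 also: 100% = mean luminescence of untreated wells and 0% = no signal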); conditions: H69AR lung tumor cells viability, ATP luminescence, 72 h; at 10 µM; stronger effect = lower value
[6] = reversal of MRP1-mediated doxorubicin resistance, pilot screen, H69AR cells, doxorubicin co-treatment (AID 601;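 active = viability loss from added drug above about 55%, and viability with drug at most 40%, in both replicates, limit read from the data, passing the limit was not always enough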); conditions: CellTiter-Glo, 72 h, at 10 µM; for differential viability (reversal): stronger effect = higher value
[7] = 384-well plate pilot, post-Golgi transport modulator project, inhibition of yeast transport mutant growth (AID 636; in the data active = inhibition above about 31%); conditions: absorbance 615 nm, about 18 h, stronger effect = higher value
[8] = growth suppression of yeast trafficking mutant, preliminary HTS, modulators of trafficking downstream of Golgi apparatus project, 1536-format plate, OD 615 nm (AID 637; in the data active = inhibition above about 30%); conditions: yeast transport mutant growth, absorbance 615 nm, 18 h; stronger effect = higher value
[9] = H69AR cells + 2 uM doxorubicin, measured here: viability with 2 uM doxorubicin, stronger effect = lower value
[10] = H69AR cells, compound alone cytotoxicity

Row | Structure (SMILES) | viability [1] | Her2 level [2] | viability [3] | viability [4] | viability [5] | differential viability (reversal) ([6]; H69AR cells + 2 uM doxorubicin) | viability [6, 9] | viability [6, 10] | inhibition [7] | inhibition [8]
1 | FC(F)(F)C(F)(F)C(F)(F)c1nnc2ccc(N3CCOCC3)nn12 | 97.5% | 118% (inactive) | 97.5% (inactive) | 84.8% (inactive) | 83.7% (inactive) | -0.265% (inactive) | 83.9% | 83.7% | 4.21% (inactive) | 7.94% (inactive)
2 | O=C1c2ccccc2C(Nc2ccc3c(c2)OCCO3)N1Cc1ccco1 (stereo not given) | 106% | 112% (inactive) | 106% (inactive) | 87.7% (inactive) | 80.7% (inactive) | -22.6% (inactive) | 103% | 80.7% | 4.23% (inactive) | -1.5% (inactive)
3 | Cc1cc(-c2ccccc2)nc2cc(C(N)=O)nn12 | 102% | 94% (inactive) | 102% (inactive) | 101% (inactive) | 96% (inactive) | 8.83% (inactive) | 87.1% | 96% | -2.63% (inactive) | 1.61% (inactive)
4 | O=C1COc2ccc(C(=O)COC(=O)CCc3ccc(S(=O)(=O)N4CCOCC4)cc3)cc2N1 | 105% | 98% (inactive) | 105% (inactive) | 80.3% (inactive) | 79% (inactive) | -10.4% (inactive) | 89.4% | 79% | 2.69% (inactive) | 1.67% (inactive)
5 | COc1ccc(N2CCN(C(=O)CSc3ccccc3N)CC2)cc1 | 85.5% | 88% (inactive) | 85.5% (inactive) | 88.2% (inactive) | 94.9% (inactive) | -2.63% (inactive) | 97.5% | 94.9% | 0% (inactive) | -0.55% (inactive)
6 | CCn1ncc(C2=NOC(C(=O)Nc3ccc4c(c3)OCO4)C2)c1C (stereo not given) | 95.5% | 139% (inactive) | 95.5% (inactive) | 108% (inactive) | 94.8% (inactive) | 0.945% (inactive) | 93.9% | 94.8% | -3.97% (inactive) | -4.92% (inactive)
7 | CN1CCN(c2nc3c(c(=O)[nH]c(=O)n3C)n2CCOc2ccccc2)CC1 | 75.5% | 85.5% (inactive) | 75.5% (inactive) | 80.1% (inactive) | 92.2% (inactive) | 0.615% (inactive) | 91.5% | 92.2% | -6.49% (inactive) | 2.62% (inactive)
8 | O=C(NCc1ccco1)Nc1ccc2nsnc2c1 | 104% | 114% (inactive) | 104% (inactive) | 51.5% (inactive) | 22% (active) | -1.17% (inactive) | 23.2% | 22% | -3.6% (inactive) | -6.45% (inactive)
9 | COc1ccc(-c2nc(SC)n(S(=O)(=O)c3ccccc3)n2)cc1 | 80% | 114% (inactive) | 80% (inactive) | 86.1% (inactive) | 98.1% (inactive) | 17.5% (inactive) | 80.6% | 98.1% | 1.73% (inactive) | -10.8% (inactive)
10 | Cn1c(=O)cc(OCC(=O)NCCCN2CCN(Cc3ccccc3)CC2)c2ccccc21 | 90.5% | 104% (inactive) | 90.5% (inactive) | 81.3% (inactive) | 103% (inactive) | 17.9% (inactive) | 84.8% | 103% | -0.93% (inactive) | -7.87% (inactive)
11 | CCOC(=O)Cn1nnnc1CN(Cc1ccc(OC)cc1)Cc1cc2cc(C)cc(C)c2[nH]c1=O | 95% | 105% (inactive) | 95% (inactive) | 87.3% (inactive) | 89.4% (inactive) | 15.2% (inactive) | 74.2% | 89.4% | -1.32% (inactive) | -0.55% (inactive)
12 | COc1ccc(-c2noc(-c3ccccc3C(=O)Nc3cccnc3)n2)cc1 | 109% | 98.5% (inactive) | 109% (inactive) | 106% (inactive) | 86.5% (inactive) | 13.2% (inactive) | 73.3% | 86.5% | -1.17% (inactive) | 0.79% (inactive)
13 | CC1CCCN(c2ccc(C(=O)NCc3cccs3)cn2)C1 (stereo not given) | 98.5% | 89.5% (inactive) | 98.5% (inactive) | 96.1% (inactive) | 82.8% (inactive) | 4.85% (inactive) | 77.9% | 82.8% | -0.91% (inactive) | -2.86% (inactive)
14 | CCSc1nc2ccccc2n1CCC(=O)O | 99% | 91.5% (inactive) | 99% (inactive) | 101% (inactive) | 109% (inactive) | 15.9% (inactive) | 93.4% | 109% | -5.21% (inactive) | 1.11% (inactive)
15 | O=C(N1CCN(c2ccccc2F)CC1)C12CC3CC(CC(C3)C1)C2 | 88.5% | 87.5% (inactive) | 88.5% (inactive) | 93.7% (inactive) | 89.9% (inactive) | -8.84% (inactive) | 98.7% | 89.9% | -5.6% (inactive) | 3.97% (inactive)
16 | Cc1ccc(S(=O)(=O)C2(C(=O)N3CCCCCC3)CC2)cc1 | 96.5% | 83% (inactive) | 96.5% (inactive) | 93.8% (inactive) | 107% (inactive) | 1.4% (inactive) | 105% | 107% | -2.73% (inactive) | -0.95% (inactive)

Row | Structure (SMILES) | viability [1] | Her2 level [2] | viability [3] | viability [4] | viability [5] | differential viability (reversal) ([6]; H69AR cells + 2 uM doxorubicin) | viability [6, 9] | viability [6, 10] | inhibition [7] | inhibition [8]
17 | N#CC1=C(N)N(c2ccccc2)C(c2ccco2)C1(C#N)C#N (stereo not given) | 95.5% | 99.5% (inactive) | 95.5% (inactive) | 102% (inactive) | 85.5% (inactive) | -0.88% (inactive) | 86.4% | 85.5% | -6.53% (inactive) | -2.54% (inactive)
18 | COC(=O)/C=c1/s/c(=C(/C#N)C(=O)N2CCOCC2)n(-c2ccccc2)c1=O | 116% | 80.5% (inactive) | 116% (inactive) | 98.8% (inactive) | 88.8% (inactive) | -10.8% (inactive) | 99.6% | 88.8% | -7.4% (inactive) | -3.17% (inactive)
19 | Cc1ccccc1N1CC(c2nc3ccccc3[nH]2)CC1=O (stereo not given) | 102% | 91.5% (inactive) | 102% (inactive) | 87.7% (inactive) | 96.1% (inactive) | -0.615% (inactive) | 96.7% | 96.1% | -0.92% (inactive) | -5.71% (inactive)
20 | COc1cccc(N(C(=O)c2ccco2)C(C(=O)NC2CCCC2)c2ccc(N(C)C)cc2)c1 (stereo not given) | 98% | 92.5% (inactive) | 98% (inactive) | 97.5% (inactive) | 91.8% (inactive) | 14.6% (inactive) | 77.2% | 91.8% | -5.45% (inactive) | -2.13% (inactive)
21 | Cc1nnc(N(C)C(=O)c2cccnc2)s1 | 110% | 110% (inactive) | 110% (inactive) | 93.1% (inactive) | 88.7% (inactive) | 1.22% (inactive) | 87.5% | 88.7% | 0.96% (inactive) | 3.33% (inactive)
22 | Cc1cc(C)nc(N2CCC(C(=O)Nc3ccc4c(c3)CCC4)CC2)n1 | 81.5% | 85% (inactive) | 81.5% (inactive) | 54.9% (inactive) | 103% (inactive) | 7.34% (inactive) | 96% | 103% | -4.74% (inactive) | -2.67% (inactive)
23 | CCOc1ccccc1C1CC(=O)Nc2cc3c(cc21)OCO3 (stereo not given) | 110% | 83.5% (inactive) | 110% (inactive) | 31% (inactive) | 23.7% (active) | -37.2% (inactive) | 60.9% | 23.7% | -4.61% (inactive) | 8.17% (inactive)
24 | Cn1c(NCc2cccc(Br)c2)nc2ccccc21 | 87% | 86.5% (inactive) | 87% (inactive) | 83.7% (inactive) | 81.1% (inactive) | 7.16% (inactive) | 73.9% | 81.1% | -4.27% (inactive) | -3.87% (inactive)
25 | CCc1cc2c(=O)c(-c3cscn3)coc2cc1O | 108% | 96% (inactive) | 108% (inactive) | 63.5% (inactive) | 88.8% (inactive) | -13% (inactive) | 102% | 88.8% | -1.32% (inactive) | 2.95% (inactive)
26 | CCOCCCNC(=O)c1cc2sc(Cl)cc2n1CC | 89% | 88% (inactive) | 89% (inactive) | 60% (inactive) | 28.5% (active) | -44% (inactive) | 72.5% | 28.5% | -8.36% (inactive) | -0.95% (inactive)
27 | CCCCC(CC)C(=O)Nc1ccccc1C#N (stereo not given) | 96% | 95% (inactive) | 96% (inactive) | 98.6% (inactive) | 89.1% (inactive) | 8.93% (inactive) | 80.1% | 89.1% | -4.34% (inactive) | 4.29% (inactive)
28 | Cc1cc(Nc2ccccc2F)n2ncnc2n1 | 101% | 97.5% (inactive) | 101% (inactive) | 99% (inactive) | 97.1% (inactive) | 8.83% (inactive) | 88.3% | 97.1% | -0.67% (inactive) | 0.16% (inactive)
29 | Cc1onc(-c2ccccc2)c1C(=O)N1CCOCC1 | 110% | 87% (inactive) | 110% (inactive) | 99.3% (inactive) | 107% (inactive) | 12.6% (inactive) | 94.4% | 107% | -3.42% (inactive) | -2.83% (inactive)
30 | CC1CN(C2CCCCC2)c2nc3c(c(=O)[nH]c(=O)n3C)n2C1 (stereo not given) | 90.5% | 95% (inactive) | 90.5% (inactive) | 86.1% (inactive) | 82.2% (inactive) | -2.19% (inactive) | 84.4% | 82.2% | -1.95% (inactive) | 7.3% (inactive)
31 | COc1ccccc1-n1c(SCC(=O)Nc2ccc3c(c2)OCO3)nc2c(c1=O)SCC2 | 82.5% | 112% (inactive) | 82.5% (inactive) | 85% (inactive) | 87.4% (inactive) | 0.71% (inactive) | 86.7% | 87.4% | -0.55% (inactive) | 23.5% (inactive)
